Results collected from several papers.
BCHE: Cholinesterase (BCHE, Homo sapiens, UniProt P06276)
Oprk1: Kappa-type opioid receptor (Oprk1, Mus musculus, UniProt P33534)

COc1cc2c(cc1OC)CN(CCc1ccc(NC(=O)c3cccc4c(=O)c5cccc(OC)c5[nH]c34)cc1)CC2
Ki (Muscarinic acetylcholine receptor M5 (CHRM5, Homo sapiens, UniProt P08912); cell-free assay): > 10000 nM

CC(=O)N[C@H]1[C@@H](O[C@@H]2O[C@H](C[C@@H](O)[C@H]3O[C@@H](n4ccc(=O)[nH]c4=O)[C@H](O)[C@@H]3O)[C@H](O)[C@H](O)[C@H]2NC(=O)/C=C/CCCCCCCCCC(C)C)O[C@H](CO)[C@@H](O)[C@@H]1O
IC50 (UDP-N-acetylglucosamine--dolichyl-phosphate N-acetylglucosaminephosphotransferase (Homo sapiens, UniProt Q9H3H5); enzyme activity, inhibitor): 1530 nM

CC(C)c1cc2c(c(O)c1O)[C@@]1(C(=O)O)CCCC(C)(C)[C@@H]1CC2
IC50 (BCHE; enzyme activity, inhibitor): 0.66 nM

C=CCOc1ccc(C(=O)/C=C/c2ccc(OC)cc2)c(OS(=O)(=O)c2ccc(OC)cc2)c1I
IC50 (BCHE; enzyme activity, inhibitor): 30100 nM

Cn1cc2cc(C(F)(F)c3nnc4ccc(-c5cnn(C6CC6)c5)nn34)c(F)cc2n1
IC50 (Fibroblast growth factor receptor 4 (FGFR4, Homo sapiens, UniProt P22455); enzyme activity, inhibitor, ADP detection): > 1000 nM

CC(C)c1cc2c(c(O)c1O)[C@@]13CCCC(C)(C)[C@@H]1[C@H](OC3=O)[C@H]2O
Ki (BCHE; enzyme activity, inhibitor, absorbance): 0.2 nM

CC(C)[C@@H](CN1CCc2ccccc2C1)NC(=O)c1cccc(-c2cccc(O)c2)c1
Ki (Oprk1; ligand displacement, radioligand): 810 nM

COc1c2c(cc3c1-c1c(cc4c(c1OC)OCO4)C[C@H](C)[C@H](C)C3)OCO2
IC50 (BCHE; enzyme activity, inhibitor, Ellman): > 100000 nM

C=CCOc1ccc(C(=O)/C=C/c2cccc(F)c2)c(OS(C)(=O)=O)c1I
IC50 (BCHE; enzyme activity, inhibitor): 19200 nM

CC(C)[C@H](CN1CCc2ccccc2C1)NC(=O)Cc1c[nH]c2ccccc12
Ki (Oprk1; ligand displacement, radioligand): 2810 nM

CC(C)c1cc2c(c(O)c1O)[C@@]13CCCC(C)(C)[C@@H]1[C@@H](O)[C@@H]2OC3=O
Ki (BCHE; enzyme activity, inhibitor, absorbance): 0.33 nM

C=CCOc1ccc(C(=O)/C=C/c2cccc(F)c2)c(OS(=O)(=O)c2ccc(OC)cc2)c1I
IC50 (BCHE; enzyme activity, inhibitor): 14500 nM

CC(C)c1cc2c(c(O)c1O)[C@@]13CCCC(C)(C)[C@@H]1C[C@@H]2OC3=O
Ki (BCHE; enzyme activity, inhibitor, absorbance): 0.3 nM

CCCC[C@H](NC(C)=O)C(=O)N[C@H]1CC(=O)NCCCC[C@@H](C(=O)N2CCC[C@@H]2C(=O)N[C@@H](C(=O)N2CCC[C@@H]2C(N)=O)C(C)C)NC(=O)[C@H](Cc2c[nH]c3ccccc23)NC(=O)[C@H](CCCNC(=N)N)NC(=O)[C@@H](Cc2ccccc2)NC(=O)[C@@H]2CCCN2C1=O
EC50 (Melanocortin receptor 4 (MC4R, Homo sapiens, UniProt P32245); cAMP, agonist): 0.89 nM

C=CCOc1ccc(C(=O)/C=C/c2ccc(OC)cc2)c(OS(=O)(=O)c2ccc(F)cc2)c1I
IC50 (BCHE; enzyme activity, inhibitor): 11300 nM

COc1cc(/C=C/C(=O)O)ccc1OCc1cn(CC(=O)Nc2ccc(Cl)cc2Cl)nn1
IC50 (BCHE; enzyme activity, inhibitor, Ellman): 12000 nM
